Active and inactive are the calls of the source. The calls are words filed in the database; no cut-off is given here.
Columns and labels:
[1] = tested on: Mus musculus; assay: Antihyperglycemic activity in db/db mouse assessed as reduction in insulin level at 30 mg/kg, po qd for 15 days; type: functional; set-up: scale not given: the % may be the effect or the level left
Method in brief: (§1)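 db/db mice given 3, 10 or 30 mg/kg orally once a day for 15 consecutive days, alongside vehicle controls. Serum triglyceride, total cholesterol, HDL-C and insulin measured, along with fasting blood glucose. Expressed as mean % change in 5 animals per group versus control.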

[2] = biological target: T1, Tyrosine-protein phosphatase non-receptor type 1 (Rattus norvegicus) (UniProt P20417); assay: Inhibition of PTP1B in rat L6 cells assessed as increase in insulin-stimulated GSK3beta Ser9 phosphorylation at 10 to 25 uM pre-incubated for 16 hrs before insulin stimulation for 10 mins by Western blot method; type: cell-based
T1 sequence (whole entry): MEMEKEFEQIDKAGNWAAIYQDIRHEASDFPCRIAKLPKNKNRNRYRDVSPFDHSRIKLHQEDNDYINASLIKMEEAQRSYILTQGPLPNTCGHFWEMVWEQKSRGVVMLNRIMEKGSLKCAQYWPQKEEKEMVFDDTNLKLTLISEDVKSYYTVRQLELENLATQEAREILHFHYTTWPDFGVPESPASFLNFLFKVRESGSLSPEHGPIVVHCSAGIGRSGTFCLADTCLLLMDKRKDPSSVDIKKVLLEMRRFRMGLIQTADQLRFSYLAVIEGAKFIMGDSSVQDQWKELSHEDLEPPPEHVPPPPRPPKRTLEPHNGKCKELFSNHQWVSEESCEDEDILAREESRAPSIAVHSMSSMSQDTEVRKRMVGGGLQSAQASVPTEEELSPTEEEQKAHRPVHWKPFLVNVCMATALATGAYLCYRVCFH
Method in brief: (§2)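 L6 myotubes treated for 16 h with the compound at the indicated concentrations, then stimulated with insulin (100 nM) for 10 min. Cells lysed and analysed by western blot. Densitometry of p-IRS-1, p-AKT and p-GSK, each relative to its total form. Compared with control and with insulin-treated control.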

[3] = tested on: Mus musculus; assay: Antihyperglycemic activity in db/db mouse assessed as reduction in triglyceride level at 3 mg/kg, po qd for 15 days; type: functional; set-up: scale not given: the % may be the effect or the level left; method in brief: as §1
[4] = tested on: L6; assay: Stimulation of [3H]2-deoxyglucose uptake in rat L6 cells incubated for 16 hrs by scintillation counting method; type: functional, cell-based
Method in brief: (§3)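 L6 myotubes incubated with the compound […]; insulin at 100 nM for 20 min served as the positive control. Uptake of ³H-2-deoxyglucose measured and expressed as fold stimulation relative to the control condition.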

[5] = tested on: Mus musculus; assay: Antihyperglycemic activity in db/db mouse assessed as reduction in serum insulin level at 3 to 30 mg/kg, po qd for 15 days; type: functional, organism-based; method in brief: as §1
[6] = tested on: Mus musculus; assay: Antihyperglycemic activity in db/db mouse assessed as improvement on glucose tolerance by measuring blood glucose AUC level at 30 mg/kg, po qd for 15 days by oral glucose tolerance test; type: functional
Method in brief: (§4)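 db/db mice dosed orally once daily for 15 consecutive days at 3, 10 or 30 mg/kg, with vehicle controls and pioglitazone at 10 mg/kg. Oral glucose tolerance tests on day 10 and day 15. Overall improvement in glucose tolerance calculated against vehicle control. Mean % change in 5 animals per group.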

[7] = tested on: L6; assay: Stimulation of [3H]2-deoxyglucose uptake in rat L6 cells at 2.5 uM incubated for 16 hrs by scintillation counting method; type: functional, cell-based; method in brief: as §3
[8] = tested on: Mus musculus; assay: Antihyperglycemic activity in db/db mouse assessed as reduction in blood glucose level at 30 mg/kg, po qd and measured on day 7 by oral glucose tolerance test; type: functional, organism-based
Method in brief: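 Type 2 diabetic db/db mice dosed orally once a day for 15 days at 3, 10 or 30 mg/kg, with pioglitazone at 10 mg/kg as standard. Blood glucose measured daily and profile compared with vehicle-treated animals. Mean % change in 5 animals per group.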

[9] = tested on: Mus musculus; assay: Antihyperglycemic activity in db/db mouse assessed as reduction in insulin level at 3 mg/kg, po qd for 15 days; type: functional; set-up: scale not given: the % may be the effect or the level left; method in brief: as §1
[10] = tested on: Mus musculus; assay: Antihyperglycemic activity in db/db mouse assessed as reduction in cholesterol level at 10 mg/kg, po qd for 15 days; type: functional; set-up: scale not given: the % may be the effect or the level left; method in brief: as §1
[11] = tested on: Mus musculus; assay: Toxicity in db/db mouse assessed as effect on food intake level at 3 to 30 mg/kg, po qd for 15 days by oral glucose tolerance test; type: organism-based; details: in vivo, 360 h
[12] = tested on: Mus musculus; assay: Antihyperglycemic activity in db/db mouse assessed as reduction in fasting blood glucose level at 3 mg/kg, po qd for 15 days; type: functional; set-up: scale not given: the % may be the effect or the level left; method in brief: as §1
[13] = biological target: T1, Tyrosine-protein phosphatase non-receptor type 1 (Rattus norvegicus); assay: Inhibition of PTP1B in rat L6 cells assessed as increase in insulin-stimulated Akt Ser473 phosphorylation at 10 to 25 uM pre-incubated for 16 hrs before insulin stimulation for 10 mins by Western blot method; type: cell-based; method in brief: as §2
[14] = tested on: Mus musculus; assay: Antihyperglycemic activity in db/db mouse assessed as reduction in fasting blood glucose level at 30 mg/kg, po qd for 15 days; type: functional; set-up: scale not given: the % may be the effect or the level left; method in brief: as §1
[15] = biological target: T2, Tyrosine-protein phosphatase non-receptor type 1 (Homo sapiens) (UniProt P18031); assay: Inhibition of human recombinant PTP1B using IR5 insulin receptor-beta (1142 to 1153 residues, pY1146) substrate BY Malachite green dye based assay
T2 sequence (whole entry): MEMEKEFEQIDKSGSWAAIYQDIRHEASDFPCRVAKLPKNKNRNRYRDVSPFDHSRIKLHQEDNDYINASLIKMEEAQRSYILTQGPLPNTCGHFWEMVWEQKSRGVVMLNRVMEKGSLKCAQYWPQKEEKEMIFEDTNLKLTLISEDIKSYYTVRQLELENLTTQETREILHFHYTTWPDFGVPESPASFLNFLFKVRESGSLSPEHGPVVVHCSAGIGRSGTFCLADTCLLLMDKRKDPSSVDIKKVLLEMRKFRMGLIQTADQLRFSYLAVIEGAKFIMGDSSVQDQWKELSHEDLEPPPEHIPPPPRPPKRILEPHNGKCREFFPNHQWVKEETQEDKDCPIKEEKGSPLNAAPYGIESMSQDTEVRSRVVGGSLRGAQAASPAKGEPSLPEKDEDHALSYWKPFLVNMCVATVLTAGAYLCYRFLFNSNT

[16] = tested on: Mus musculus; assay: Antihyperglycemic activity in db/db mouse assessed as improvement on glucose tolerance by measuring blood glucose AUC level at 30 mg/kg, po qd for 10 days by oral glucose tolerance test; type: functional; method in brief: as §4
[17] = tested on: Mus musculus; assay: Antihyperglycemic activity in db/db mouse assessed as increase in HDL-C level at 3 mg/kg, po qd for 15 days; type: functional; method in brief: as §1
[18] = tested on: HepG2; assay: Inhibition of glucagon-mediated glucose release in human HepG2 cells at 10 uM incubated for 24 hrs by Amplex red glucose/glucose oxidase assay; type: functional, cell-based
[19] = tested on: HepG2; assay: Stimulation of [3H]2-deoxyglucose uptake in human HepG2 cells at 10 uM incubated for 16 hrs by scintillation counting method; type: functional, cell-based
[20] = tested on: Mus musculus; assay: Antihyperglycemic activity in db/db mouse assessed as improvement on glucose tolerance by measuring blood glucose AUC level at 10 mg/kg, po qd for 10 days by oral glucose tolerance test; type: functional; method in brief: as §4
[21] = tested on: Mus musculus; assay: Antihyperglycemic activity in db/db mouse assessed as reduction in cholesterol level at 3 mg/kg, po qd for 15 days; type: functional; set-up: scale not given: the % may be the effect or the level left; method in brief: as §1

`COC(=O)c1c(SC)cc(-c2ccc(C)cc2)c2c1-c1cn(-c3ccccc3)nc1CC2` was tested. Which Activity [1] did it give?
Its Activity is 30.5%.

And the inhibition [2]?
Its inhibition is “Active”.

What about the Activity [3] of the same molecule?
Its Activity is 8.98%.

What about the Activity [4] of the same molecule?
The Activity was “Dose-dependent effect”.

What about the Activity [5] of the same molecule?
Its Activity is “Dose-dependent effect”.

And the Activity [6]?
The Activity was 31.6%.

What about the Activity [7] of the same molecule?
The Activity was “Active”.

What about the Activity [8] of the same molecule?
The Activity was “Active”.

And the Activity [9]?
The Activity was 6.57%.

And the Activity [10]?
The Activity was 15.3%.

What about the Activity [11] of the same molecule?
Its Activity is “Non-Toxic”.

And the Activity [12]?
The Activity was 10.1%.

And the inhibition [13]?
The inhibition was “Active”.

What about the Activity [14] of the same molecule?
The Activity was 31.9%.

And the inhibition [15]?
Its inhibition is “Dose-dependent effect”.

What about the Activity [16] of the same molecule?
Its Activity is 25.7%.

What about the Activity [17] of the same molecule?
The Activity was 6.27%.

And the inhibition [18]?
The inhibition was “Active”.

What about the Activity [19] of the same molecule?
The Activity was “Active”.

What about the Activity [20] of the same molecule?
The Activity was 13.9%.

What about the Activity [21] of the same molecule?
The Activity was 11.5%.
